ChEMBL document CHEMBL1123737, “Synthesis, absolute configuration, and antibacterial activity of 6,7-dihydro-5,8-dimethyl-9-fluoro-1-oxo-1H,5H- benzo[ij]quinolizine-2-carboxylic acid” (1987)
≈ marks a conversion by molar mass, not a printed value.

What was measured:
Enterococcus faecalis [1] = test: In vitro antibacterial activity against Streptococcus Streptococcus faecalis ATCC 10741; assay type: functional
How it was run: (§1)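 Agar dilution MIC. DMSO stocks at 5 mg/mL were serially 2-fold diluted in nutrient broth and mixed into Mueller-Hinton agar, with 5% defibrinated rabbit blood for hemophilic bacteria. Final range was 12.5 to 0.006 µg/mL. Overnight growth was suspended in saline to McFarland 6 (2 × 10^6/mL) and Steers-replicated. Plates were incubated 30 h at 37 °C; MIC was the lowest concentration preventing visible growth.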

Klebsiella pneumoniae = test: In vitro antibacterial activity against Klebsiella pneumoniae ATCC 23357; assay type: functional; how it was run: as §1
Staphylococcus aureus = test: In vitro antibacterial activity against Staphylococcus aureus ATCC 6538-P; assay type: functional; how it was run: as §1
Bordetella pertussis = test: In vitro antibacterial activity against Bordetella pertussis ATCC 10380; assay type: functional
How it was run: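 Agar dilution on Mueller-Hinton agar with drug from 5 mg/mL DMSO stocks, 2-fold diluted through nutrient broth to 12.5–0.006 µg/mL. Inoculum was applied by Steers replicator. MIC was read as the lowest concentration with no visible growth.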

Enterobacter cloacae = test: In vitro antibacterial activity against Enterobacter cloacae ATCC 23355; assay type: functional; how it was run: as §1
Proteus mirabilis = test: In vitro antibacterial activity against Proteus mirabilis-R 119; assay type: functional; how it was run: as §1
Pseudomonas aeruginosa = test: In vitro antibacterial activity against Pseudomonas aeruginosa ATCC 15422; assay type: functional; how it was run: as §1
[2] = system: Staphylococcus epidermidis; test: In vitro antibacterial activity against Staphylococcus epidermidis ATCC 12228; assay type: functional; how it was run: as §1
Haemophilus influenzae = test: In vitro antibacterial activity against Haemophilus influenzae ATCC 9333; assay type: functional; how it was run: as §1
Escherichia coli = test: In vitro antibacterial activity against Escherichia coli ATCC 15221; assay type: functional; how it was run: as §1
[3] = In vitro antibacterial activity against Pseudomonas cepacia ATCC 25608; assay type: functional; settings: Burkholderia cepacia; how it was run: as §1
[4] = In vitro antibacterial activity against Salmonella typhi-CDC M4694; assay type: functional, salmonella typhosa
How it was run: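 Agar dilution MIC: compounds dissolved in DMSO (5 mg/mL stock), 2-fold serial dilutions in nutrient broth, mixed into Mueller-Hinton agar; series 12.5 down to 0.006 μg/mL. Overnight culture suspended in saline to McFarland 6 (2 × 10^6/mL), spotted with Steers replicator. Incubated 37 °C for 30 h; MIC = lowest concentration preventing visible growth.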

Streptococcus pyogenes = test: In vitro antibacterial activity against Streptococcus pyogenes ATCC 1961-1; assay type: functional; how it was run: as §1
Serratia marcescens = test: In vitro antibacterial activity against Serratia marcescens ATCC 8100; assay type: functional; how it was run: as §1
Enterococcus faecalis [5] = test: In vitro antibacterial activity against Streptococcus faecalis ATCC 10741; assay type: functional; how it was run: as §1

SMILES	MIC (Enterococcus faecalis [1])	MIC (Klebsiella pneumoniae)	MIC (Staphylococcus aureus)	MIC (Bordetella pertussis)	MIC (Enterobacter cloacae)	MIC (Proteus mirabilis)	MIC (Pseudomonas aeruginosa)	MIC [2]	MIC (Haemophilus influenzae)	MIC (Escherichia coli)	MIC [3]	MIC [4]	MIC (Streptococcus pyogenes)	MIC (Serratia marcescens)	MIC (Enterococcus faecalis [5])
Cc1c(F)cc2c(=O)c(C(=O)O)cn3c2c1CCC3	12.5 µg/mL (≈ 47.8 µM)	0.8 µg/mL (≈ 3.06 µM)	0.8 µg/mL (≈ 3.06 µM)	0.8 µg/mL (≈ 3.06 µM)	0.4 µg/mL (≈ 1.53 µM)	1.6 µg/mL (≈ 6.12 µM)	12.5 µg/mL (≈ 47.8 µM)	1.6 µg/mL (≈ 6.12 µM)	0.1 µg/mL (≈ 0.383 µM)	0.8 µg/mL (≈ 3.06 µM)	6.2 µg/mL (≈ 23.7 µM)	0.4 µg/mL (≈ 1.53 µM)	12.5 µg/mL (≈ 47.8 µM)	0.8 µg/mL (≈ 3.06 µM)	
Cc1c(F)cc2c(=O)c(C(=O)O)cn3c2c1CC[C@@H]3C	0.8 µg/mL (≈ 2.91 µM)	0.1 µg/mL (≈ 0.363 µM)	0.025 µg/mL (≈ 0.0908 µM)	0.012 µg/mL (≈ 0.0436 µM)	0.1 µg/mL (≈ 0.363 µM)	0.4 µg/mL (≈ 1.45 µM)	3.1 µg/mL (≈ 11.3 µM)	0.05 µg/mL (≈ 0.182 µM)	0.006 µg/mL (≈ 0.0218 µM)	0.1 µg/mL (≈ 0.363 µM)	0.8 µg/mL (≈ 2.91 µM)	0.05 µg/mL (≈ 0.182 µM)	1.6 µg/mL (≈ 5.81 µM)	0.2 µg/mL (≈ 0.727 µM)	
Cc1c(F)cc2c(=O)c(C(=O)O)cn3c2c1CC[C@H]3C	12.5 µg/mL (≈ 45.4 µM)	6.2 µg/mL (≈ 22.5 µM)	3.1 µg/mL (≈ 11.3 µM)	1.6 µg/mL (≈ 5.81 µM)	3.1 µg/mL (≈ 11.3 µM)	12.5 µg/mL (≈ 45.4 µM)	12.5 µg/mL (≈ 45.4 µM)	6.2 µg/mL (≈ 22.5 µM)	0.4 µg/mL (≈ 1.45 µM)	6.2 µg/mL (≈ 22.5 µM)	12.5 µg/mL (≈ 45.4 µM)	3.1 µg/mL (≈ 11.3 µM)	12.5 µg/mL (≈ 45.4 µM)	3.1 µg/mL (≈ 11.3 µM)	
Cc1c(F)cc2c(=O)c(C(=O)O)cn3c2c1CCC3C (racemic) [IBAFLOXACIN]		0.2 µg/mL (≈ 0.727 µM)	0.05 µg/mL (≈ 0.182 µM)	0.025 µg/mL (≈ 0.0908 µM)	0.2 µg/mL (≈ 0.727 µM)	0.8 µg/mL (≈ 2.91 µM)	6.2 µg/mL (≈ 22.5 µM)	0.1 µg/mL (≈ 0.363 µM)	0.006 µg/mL (≈ 0.0218 µM)	0.2 µg/mL (≈ 0.727 µM)	0.8 µg/mL (≈ 2.91 µM)	0.1 µg/mL (≈ 0.363 µM)	0.8 µg/mL (≈ 2.91 µM)	0.4 µg/mL (≈ 1.45 µM)	0.8 µg/mL (≈ 2.91 µM)
